Screening data as filed in PubChem BioAssay.
Most compounds without a hit are left out; they make up all but 2.1% or so of the library.
Statin myotox sup – suppressors of simvastatin-induced myotoxicity in C2C12 myotubes | ATP luminescence, 48 h; scaled: DMSO 0, geranylgeraniol control 100 | rescue of ATP level, % at 7.49 µM | actives 0.78% (n = 330,000) | AID 602340;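 active = mean ATP rescue above about 67%, or every replicate alone reaching that limit, limit read from the data, passing the limit was not always enough; inconclusive = no clear call, values can overlap the other calls; inactive = mean under the limit and some replicate under it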;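 note: myotubes were challenged with 10 µM simvastatin during compound exposure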
DENV2 CPE rescue – protects cells from dengue virus 2 cytopathic effect. actives 1.7% (n = 350,000). DENV2-infected cells, cytopathic effect rescue, plate reader. AID 651640. CPE inhibition, % at 9.99 µM; in the data active = CPE inhibition above about 20%, passing the limit was not always enough; inconclusive = no clear call, values can overlap the other calls; tested in BHK-21 cells;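 note: 0% = median of neutral control wells and 100% = median of positive control wells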
XiGFP reactiv – X-chromosome reactivation activator | actives 0.055% (n = 360,000) | XiGFP mouse fibroblasts, % GFP-positive cells imaging, 3 d; cells co-treated with 5-aza-dC sensitizer; scaled so ellipticine positive control = 100% | AID 743238 | activation, % at 7.58 µM;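 active = mean normalized replicate activation at least 10% and every replicate at or above 10%; inconclusive = only one of the two criteria met; inactive = mean below 10% and not all replicates reach 10%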;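 note: 0% = median of on-plate neutral control wells and 100% = ellipticine 6 µM median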
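material = 68-5-11 XiGFP fibroblast line | medium = DMEM plus 5-aza-dC sensitizer | schedule = 3 days compound exposure | benchmarks = positive control ellipticine, 6 µM final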
Cneo AK release – causes C. neoformans cell lysis; adenylate kinase release luminescence, 4 h; normalised: neutral wells 0, clomiphene wells 100; lysis activity, % at 15 µM; actives 0.2% (n = 360,000);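 active = mean lysis activity across replicates of at least 80%, whatever share of replicates individually reach that level; inactive = mean lysis activity below 80%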
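Material – Cryptococcus neoformans yeast cells · Quantity – 5 × 10^6 yeast cells/mL · Buffer or medium – YPD medium · Compound – single dose · Timing – 4 h static compound exposure, 37 °C, read 1 h post-reagent · Signal – adenylate kinase release luminescence · Read-out basis – lysis from increased AK signal · Benchmarks – Clomiphene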
Starred values were filed as active, the others as inactive; ? = inconclusive; nt = not tested or not shown; ! = not active in a repeat.

SMILES	Statin myotox sup	DENV2 CPE rescue	XiGFP reactiv	Cneo AK release
CNC[C@@H]1OCCCC[C@@H](C)Oc2ccc(NS(=O)(=O)c3ccc(C)cc3)cc2C(=O)N([C@H](C)CO)C[C@H]1C	11	1	0	9
Cn1cc(/C=C/c2cc[n+](C)cc2)c2cc(F)ccc21	nt	nt	nt	0
O=C(CSc1ccc(Cl)cc1)N1CCN(c2c(Cl)cccc2[N+](=O)[O-])CC1	67*	nt	nt	18
Clc1ccc(Cn2nnc(-c3ccc(CN4CCOCC4)cc3)n2)cc1	3	nt	nt	3
Cc1ccc(S(=O)(=O)Nc2ccc3c(c2)C(=O)N([C@@H](C)CO)C[C@@H](C)[C@H](CN(C)S(=O)(=O)c2cccs2)O3)cc1	100*	-9	-1	-1
COc1ccc2c3c([nH]c2c1)[C@@H](CO)N(C(=O)Cc1ccccc1)CC31CN(C(=O)Cc2ccccc2)C1	nt	-5	0	nt
Cc1cccc(-c2csc(N)c2C(=O)OC(C)C)c1	116*	nt	nt	1
CO[C@@H]1CN(C)C(=O)c2cc(NC(=O)C3CC3)ccc2OC[C@H](C)N(Cc2cccc(F)c2)C[C@@H]1C	8	-11	0	-2
CNC(=O)C[C@H]1CC[C@H]2[C@@H](COC[C@@H](O)CN2Cc2ccncc2)O1	1	-11	0	4
CC1(C(=O)NS(=O)(=O)c2cccc(Cl)c2)CCN1C(=O)COc1ccc(Cl)cc1 (stereo not given)	1	86*	0	-3
C[C@H](CO)N1C[C@H](C)[C@@H](CN(C)S(C)(=O)=O)Oc2ccc(NC(=O)C3CC3)cc2CC1=O	4	-2	0	1
C[C@@H]1CCCCO[C@H](CN(C)C(=O)CCC(F)(F)F)[C@H](C)CN([C@@H](C)CO)C(=O)c2cc(NS(C)(=O)=O)ccc2O1	4	nt	-1	nt
COc1ccccc1NC(=O)N1CC(=O)N2[C@H](CO)[C@@H](c3ccc(-c4ccc(F)cc4)cc3)[C@H]2C1	nt	29*	0	nt
COc1ccc(NC(=O)Nc2cccc3c2O[C@H](CN(C)Cc2ccccc2)[C@H](C)CN([C@H](C)CO)C3=O)cc1	-26	30*	-1	39
CO[C@H]1CN(C)C(=O)c2cc(NC(=O)Nc3ccc(Cl)cc3)ccc2OC[C@H](C)N(C)C[C@@H]1C	-82	50*	0	-9
Cc1cc(/C=N/n2cnnc2)c(C)n1-c1ccc(Cl)cc1Cl	97*	nt	nt	-2
CC1(C)CC(=O)C2=C(C1)Nc1cc3c(cc1C2c1ccc2c(c1)OCO2)OCO3 (stereo not given)	23	38*	0	-1
C[C@H](CO)N1C[C@H](C)[C@@H](CN(C)C(=O)c2cnccn2)Oc2cc(Br)ccc2S1(=O)=O	-7	2	-1	-1
COc1ccc(S(=O)(=O)O/N=C2\CCCc3ccccc32)cc1	72*	nt	nt	0
COc1ccc([C@H]2C[C@H](O)[C@@H](n3cc(COC(=O)c4ccccc4)nn3)CN2CC2CCCCC2)cc1	2	20*	0	-2
Cc1cccc(-c2ccc(C3[C@H]4CNC[C@@H]3N4C(=O)Nc3ccc(F)cc3)cc2)c1 (stereo not given in full)	nt	28*!	0	nt
CC(C)CCn1c(=O)c2ccccc2n2c(CN3C(=O)NC4(CCC(C)CC4)C3=O)nnc12 (stereo not given)	93*	nt	nt	-2
COc1cccc(-c2ccc([C@H]3[C@H](CO)N4CCCCN(CC5CC5)C[C@@H]34)cc2)c1	0	42*	0	46
CCC(=O)Nc1ccc2c(c1)C(=O)N(C)C[C@@H](OC)[C@@H](C)CN(C(C)=O)[C@@H](C)CO2	0	32*	0	-10
Cc1ccc(S(=O)(=O)N[C@@H]2CC[C@H](CCn3cc(-c4cccc(F)c4)nn3)O[C@H]2CO)cc1	7	-3	0	-2
SMILES	Statin myotox sup	DENV2 CPE rescue	XiGFP reactiv	Cneo AK release
CN(C)CCNc1nc2sc3c(c2c(=O)n1-c1ccccc1)CCCCC3	nt	4	0	4
COc1ccc2c3c(n(C)c2c1)[C@@H](CO)N(C(=O)Nc1ccc(F)cc1)CC31CN(S(=O)(=O)c2cccs2)C1	nt	46*	1	nt
Cc1c(NC(=O)C(C)OC(=O)c2nc(Cl)ccc2Cl)c(=O)n(-c2ccccc2)n1C (stereo not given)	5	-6	0	6
C[C@H](CO)N1C[C@H](C)[C@@H](CN(C)C(=O)CN(C)C)Oc2cc(C#C[C@@H](C)O)ccc2S1(=O)=O	0	-1	0	1
COc1ccc(NC(=O)N(C)C[C@H]2OCCCC[C@H](C)Oc3ccc(NC(=O)Nc4ccc5c(c4)OCO5)cc3C(=O)N([C@@H](C)CO)C[C@H]2C)cc1	nt	2	0	nt
COc1ccc(NC(=O)N(C)C[C@H]2Oc3ccc(NS(=O)(=O)c4cccs4)cc3CC(=O)N([C@@H](C)CO)C[C@@H]2C)cc1	-23	-3	0	1
Cc1ccc(S(=O)(=O)Nc2ccc3c(c2)C(=O)N([C@H](C)CO)C[C@H](C)[C@H](CN(C)C(=O)Nc2ccc(C(F)(F)F)cc2)OCCCC[C@H](C)O3)cc1	nt	53*	0	-1
Cc1noc(C)c1NC(=O)Nc1ccc2c(c1)C(=O)N([C@@H](C)CO)C[C@@H](C)[C@@H](CN(C)C)OCCCC[C@H](C)O2	24	11	0	-6
